Source: PubChem BioAssay (several laboratories)
Only some compounds are listed: those with a hit (about 0.77% of all), similar ones and a draw of the others.
S1P4 antag: blocks the human S1P4 receptor. O95977. S1P4-expressing cells, antagonist mode, reporter read-out. inhibition, % at 4.98 µM. 0.26% of 220,000 active. AID 1510; in the data active = inhibition above about 29%
Calb biofilm kill: mixtures killing C. albicans biofilm; C. albicans biofilm persisters + clotrimazole, fluorescence viability; primary screen in compound mixtures of four per well; inhibition, % at 7.6 µM; 0.02% of 120,000 active; AID 1242;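 active = inhibition above 30.3% in the primary screen of four-compound pools, then above 30% when the compound was retested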;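 also: compounds exposed to preformed 24 h biofilms for 48 h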
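Test system: C. albicans biofilms. Buffer or medium: RPMI/MOPS medium, pH 7.0. Timing: 48 h compound exposure at 37 °C. Technique: Alamar Blue fluorescence. Evaluation: percent inhibition of biofilm viability.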
Pf gametocyte: P. falciparum stage V gametocyte viability inhibition; P. falciparum stage V gametocytes, ATP luminescence, 24 h; inhibition, % at 10.9 µM; 0.065% of 150,000 active;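 active = inhibition above the mean plus 3 SD of compounds within the control limits, set per campaign, cut at about 38% in these data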
S1P3 antag: blocks the human S1P3 receptor; Q99500; CHO S1P3 NFAT-BLA reporter, FRET fluorescence, antagonist mode; inhibition, % at 4.98 µM; 0.27% of 170,000 active; AID 485;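 active = inhibition above the plate cutoff, the mean inhibition of test wells on that plate plus 3 SD, cut at about 28% in these data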;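 also: cells challenged with S1P at its EC80 of 0.8 µM; blue over green emission ratio from cleaved BLA substrate after 4 h stimulation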
S1P4 ag: activates the human S1P4 receptor. O95977. S1P4-expressing cell line, agonist reporter assay. activation, % at 4.98 µM. 0.35% of 220,000 active. AID 1509; in the data active = activation above about 11%
S1P4 agonist cf: human S1P4 agonism, confirmation. shares compounds with S1P4 ag. S1P4 agonist cell-based reporter assay. activation, % at 4.98 µM. 7% of 740 active; in the data active = activation above about 12%
S1P1 ag: human S1P1 agonism as S1P4 agonist counter-screen | AID 1563 | 4% of 740 active | S1P1 agonist cell-based assay, activation | shares compounds with S1P4 ag | activation, % at 4.98 µM; in the data active = activation above about 21%
Target sequence (P21453 whole entry, looked up): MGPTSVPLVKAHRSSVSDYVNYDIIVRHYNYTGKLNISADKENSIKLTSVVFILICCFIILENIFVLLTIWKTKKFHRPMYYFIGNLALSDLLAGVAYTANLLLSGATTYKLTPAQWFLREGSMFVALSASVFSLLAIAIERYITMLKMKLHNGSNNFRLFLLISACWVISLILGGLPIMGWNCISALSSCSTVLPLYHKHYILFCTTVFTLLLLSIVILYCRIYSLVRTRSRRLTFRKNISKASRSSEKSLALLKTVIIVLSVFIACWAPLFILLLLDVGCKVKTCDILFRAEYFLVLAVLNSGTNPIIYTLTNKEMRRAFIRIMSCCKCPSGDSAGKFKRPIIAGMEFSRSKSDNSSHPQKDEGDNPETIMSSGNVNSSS
S1P4 antag cf: confirmation of human S1P4 receptor antagonists; AID 1524; inhibition, % at 4.98 µM; 71% of 520 active; shares compounds with S1P4 antag; S1P4-expressing cell line, antagonist mode, reporter read-out; in the data active = inhibition above about 30%
S1P1 antagonist: human S1P1 antagonism as S1P4 antagonist counter-screen | shares compounds with S1P4 antag | cell-based S1P1 antagonist counterscreen, inhibition | inhibition, % at 4.98 µM | 37% of 520 active; in the data active = inhibition above about 40%;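 also: receptor stimulated with S1P near its EC80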
A number is an active result; . = inactive; / = no result given.

SMILES	S1P4 antag	Calb biofilm kill	Pf gametocyte	S1P3 antag	S1P4 ag	S1P4 agonist cf	S1P1 ag	others
COc1ccc(/C=C/C(=O)c2cc(F)ccc2OC(=O)c2ccccc2OC)cc1OC	47.4	.	.	.	.	/	/	S1P4 antag cf=81.9;S1P1 antagonist=98.9
Clc1ccc(/C=C\c2nccc3c2[nH]c2ccccc23)cc1	.	.	.	.	23	25	84
Cc1nc(C)c(Oc2cccc(C(F)(F)F)c2)c(=O)[nH]1	.	.	.	.	.	/	/
CCOC(=O)C1=c2s/c(=C\c3ccncc3)c(=O)n2C(N)=C(C(=O)OC)C1c1ccncc1 (stereo not given)	.	.	.	.	.	/	/
Cc1ccc(NC(=S)N(N)CCO)cc1	.	.	.	.	.	/	/
O=C(COc1ccccc1)Nc1cccc2nsnc12	.	/	/	.	.	/	/
O=C(O)c1ccccc1-c1ccccc1C(=O)Nc1cccc(-c2nc3ccccc3o2)c1	.	.	/	.	.	/	/
Cc1ccc(OCc2nnc(SCC(N)=O)n2N)cc1	.	.	.	.	.	/	/
Cc1ccccc1OCC(=O)NC(=S)Nc1ccc(N2CCOCC2)c(Cl)c1	.	/	.	/	.	/	/
O=C1C=C(c2ccoc2)N2CCC[C@H]2C1	/	/	.	/	/	/	/
CC1CCC(C(C)C)C(OC(=O)Cn2c(-c3ccc(Br)cc3)[n+](C)c3ccccc32)C1 (stereo not given)	.	.	.	.	.	/	/
CN(C)c1cc[n+](CC(=O)N2CCCc3ccccc32)cc1	.	.	/	.	.	/	/
COc1cccc(C2Nc3ccccc3NC3=C2C(=O)CC(C)(C)C3)c1 (stereo not given)	/	/	.	/	/	/	/
COc1ccccc1NC(=O)COC(=O)c1ccccc1C(=O)N1CCN(c2ccccc2)CC1	.	.	/	.	.	/	/
CCN(N)C(=S)Nc1ccc(F)cc1	.	.	.	.	33	.	.
CC(=O)c1cnc2sccn2c1=O	.	.	/	.	16	.	.
COc1ccc(C)cc1NC(=O)c1cnc2n(c1=O)CCS2	.	.	/	.	17	.	.
COc1ccc(CN2CCNC(=O)C2CC(=O)N2CCCCO2)c(OC)c1 (stereo not given)	.	.	.	.	.	/	/
O=c1c(Cl)c(Cl)cnn1Cc1ccccc1Cl	46.2	.	.	.	.	/	/	S1P4 antag cf=115.3;S1P1 antagonist=58.0
COc1cccc(C(=O)NNC(=O)Cc2cccs2)c1	.	.	.	.	24	.	.
COc1cccc2c1OCC/C2=N\NC(=O)C(C)Oc1ccc([N+](=O)[O-])cc1 (stereo not given)	.	.	/	.	.	/	/
COc1ccc(CC2(CO)CCN(S(=O)(=O)c3sccc3C)CC2)cc1	.	.	.	.	.	/	/
O=C(NNc1c2ccccc2nc2ccccc12)C12CC3CC(CC(C3)C1)C2	.	.	.	.	13	.	.
N=c1n(CCN2CCCC2)c2ccccc2n1CC(O)c1ccc(Cl)c(Cl)c1 (stereo not given)	38.1	.	/	.	55.0	.	.	S1P4 antag cf=71.2;S1P1 antagonist=59.8
Cc1ccc(Nc2cc(C)c3ccc(O)cc3n2)cc1C	74.6	.	.	.	11.2	.	.	S1P4 antag cf=80.3;S1P1 antagonist=.
SMILES	S1P4 antag	Calb biofilm kill	Pf gametocyte	S1P3 antag	S1P4 ag	S1P4 agonist cf	S1P1 ag	others
CC1CCC/C(=N\NC(=O)Nc2ccccc2)C1 (stereo not given)	.	.	.	.	.	/	/
COc1cc(-c2nc3ccccn3c2/N=C/c2cc(OC)c(O)cc2Cl)ccc1O	.	.	.	.	.	/	/
COc1ccc(/C=C/C(=O)CC(O)(c2ccccc2)C(F)(F)F)cc1 (stereo not given)	.	.	/	/	.	/	/
Cc1ccc(NC(=O)CS(=O)CC(=O)Nc2ccc(N3CCOCC3)cc2)cc1Cl (stereo not given)	30.1	/	/	.	.	/	/	S1P4 antag cf=.;S1P1 antagonist=.
Cc1cc(N2CCOCC2)ccc1/C=C\[N+](=O)[O-]	38.9	.	.	.	.	/	/	S1P4 antag cf=82.1;S1P1 antagonist=.
CCOC(=O)CC1C(=O)NCCN1S(=O)(=O)c1ccc(Br)cc1 (stereo not given)	.	.	.	.	11	.	.
O=S(=O)(c1ccc(Cl)cc1)N1CCN(c2nc(-c3cccs3)nc3ccccc23)CC1	.	.	.	.	15	.	.
COc1ccccc1/C=C(/CC(=O)NCc1ccc(F)cc1)c1nc2ccccc2s1	.	.	.	.	63	.	.
Cc1nnc(SCc2nnc(-c3cccs3)o2)n1C1CCCCC1	.	.	/	.	.	/	/
CCc1ccc(NC(=O)N(CCN2CCOCC2)C2CCN(C(C)=O)CC2)cc1	.	/	/	.	16	.	.
CC1CN(CC(O)COC(c2ccccc2)c2ccccc2)CC(C)O1 (stereo not given)	.	.	.	.	57.3	.	.
COc1cc(CNCCCN2CCOCC2)cc(Br)c1OCc1ccc(Cl)cc1	29.7	.	.	.	.	/	/	S1P4 antag cf=52.0;S1P1 antagonist=.
O=C(CSc1nc2ccccc2c(=O)n1Cc1ccccc1)NCc1ccco1	.	/	/	/	.	/	/
O=C(CSC(=S)N1CCSCC1)c1ccc(Cl)cc1	.	.	.	.	.	/	/
Cc1ccc(S(=O)(=O)N2CCc3ccccc3C2CC(=O)O)cc1 (stereo not given)	.	.	.	.	26	.	.
CCOC(=O)CC1C(=O)NCCN1S(=O)(=O)c1ccc(C)cc1 (stereo not given)	.	.	.	.	.	/	/
CCCCNC(=O)CSc1nnc(-c2c[nH]c3ccccc23)n1CC1CCCO1 (stereo not given)	.	/	/	/	.	/	/
CCOC(=O)N1CCN(Cc2nc(-c3ccc(Cl)cc3)no2)CC1	.	/	/	/	37	.	.
CC(=O)N=c1c(C#N)cc2c(=O)n3ccccc3nc2n1CCCOC(C)C	.	.	.	.	16	.	.
S=c1[nH]ccn1-c1cccc(Cl)c1Cl	.	.	.	.	.	/	/
O=C(CSC(=S)N1CCSCC1)c1ccccc1	.	.	.	.	53	.	.
COc1ccccc1CNC(=O)CSc1ccc(-c2ccncc2)nn1	.	.	.	.	29	.	.
CCc1c(C)nc2ncnn2c1NCCc1ccc(Cl)cc1	.	.	.	.	.	/	/
COc1ccc2[nH]c3c(=O)n4c(nc3c2c1)SCCC4	.	.	.	.	35.7	.	.
CCC1(C(=O)OC)CCc2c(cc(OC)c3ccccc23)C1=O (stereo not given)	.	.	/	.	12.7	.	.
SMILES	S1P4 antag	Calb biofilm kill	Pf gametocyte	S1P3 antag	S1P4 ag	S1P4 agonist cf	S1P1 ag	others
CC(C)(C)c1ccc(N/N=C(\C#N)S(=O)(=O)C(C)(C)C)cc1	.	.	.	.	29	.	.
COC(=O)C1(C)Cc2cc(OC(C)=O)c(OC(C)=O)cc2N1 (stereo not given)	.	.	/	.	.	/	/
COc1ccc(-n2cc(CNCCc3cscn3)c(-c3ccccc3Cl)n2)cc1	.	.	.	.	112.3	.	.
COc1cc(NC(C(=O)Nc2cccc(C(C)=O)c2)c2ccccc2)cc(OC)c1OC (stereo not given)	.	.	.	.	.	/	/
CCN(CC)S(=O)(=O)c1cccc(-n2c(O)c(C=Nc3ccccc3C(=O)O)c3ccccc3c2=O)c1	.	.	.	.	.	/	/
CS(=O)(=O)c1nc(-c2ccccc2)cc(C(F)(F)F)n1	39.9	/	/	/	.	/	/	S1P4 antag cf=115.6;S1P1 antagonist=.
Cc1cc(NC(=O)COC(=O)[C@@H](NS(=O)(=O)c2ccc(Br)cc2)C(C)C)no1	.	.	.	.	.	/	/
